# Assay outcomes from PubChem BioAssay.
# Compounds with a hit are over-represented: about 2.7% of the library has one in this group of screens.
# Yeast growth inh: chemicals that inhibit yeast BB579 growth in restrictive medium (lifespan-shortening candidates). S. cerevisiae BB579 growth, OD615, 48 h. inhibition, % at 10 µM. hit rate 0.51% among 140,000;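 active means inhibition above a set limit, 3 SD over the mean compound inhibition, cut at about 44% in these data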
#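 Detection: OD615 turbidity measurement; Material: Saccharomyces cerevisiae DeaD strain BB579, replicative lifespan model yeast; Timing: 48 h exposure, 30 °C; Doses: single 10 µM dose; Medium: CSMM-D restrictive synthetic medium containing dextrose (glucose); Controls: amphotericin B at 10 µg/mL as positive control.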
# RAM inhibit: blocks the yeast RAM network | S. cerevisiae dse1pr::URA3 reporter, 5-FOA growth OD615, 2 d; analog-sensitive cbk1-as2 kinase mutant strain | inhibition, % at 50 µM | hit rate 1.8% among 190,000;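 active means inhibition above a set limit, 3 SD over mean compound inhibition, cut at about 8.4% in these data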;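 further: 0% = DMSO-only wells with no growth and 100% = 10 µM 1-NA-PP1 full growth; inhibition rescues growth on 5-FOA so higher OD means more RAM inhibition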
# Yeast lifespan up: extends the lifespan of yeast. S. cerevisiae growth with nicotinamide, OD615; deaD strain in restrictive glucose medium. hit rate 0.68% among 130,000. inhibition of the nicotinamide effect, % at 10 µM;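 active means inhibition above a set limit, placed 3 SD over the median of all compounds, cut at about 26% in these data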;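 further: 0% = nicotinamide-treated wells and 100% = cells grown without nicotinamide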
#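 Assay system: DeaD-strain S. cerevisiae. Medium: CSMM-D glucose medium, restrictive. Reagent: nicotinamide, 1.5 mM, co-present with compound. Compound: 10 µM single point, 0.25% DMSO. Schedule: culture preincubation 4 h, compound exposure 48 h, both 30 °C. Detection: absorbance at 615 nm.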
# sdo1 growth: compounds rescuing growth of sdo1-depleted yeast, bone marrow failure model. z-score at 10 µM. S. cerevisiae sdo1-depleted JHY4D growth rescue, OD600 30 h; hits give high values; pdr5 snq2 efflux-pump mutant strain. hit rate 0.21% among 140,000;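 active means z-score above 3 at both the 24 hr and the 30 hr optical density reads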;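 further: z-score against mean and SD of all compound wells on the same plate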
# RAM efflux-def: RAM network inhibition, efflux-deficient strain; shares compounds with RAM inhibit; S. cerevisiae efflux-deficient reporter strain, 5-FOA growth OD615, 2 days; max inhibition, %; 1,200 tested, under 10 active; call rule not given here;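 further: plate controls were vehicle for no effect and reference inhibitor for full effect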
# Active calls of the source: *; · = no result given.
SMILES,Yeast growth inh,RAM inhibit,Yeast lifespan up,sdo1 growth,RAM efflux-def
O=C(Nc1ccc(Cl)c(Cl)c1)c1ccc(Cn2cc(Cl)cn2)cc1,-13.5,13.2*,-3.6,-2.01,2.3
COc1ccc(NCc2ccc([N+](=O)[O-])s2)cc1,27.0,-0.3,21.9,0.1,·
CCOC(=O)C/C(N)=N/NC(=O)c1ccc(Cl)cc1Cl,·,0.2,·,·,·
Cc1ccc(S(=O)(=O)N2CCC(=O)N(C(COCc3ccc(Cl)c(Cl)c3)Cc3ccccc3)CC2)cc1 (stereo not drawn),-36.9,11.5*,6.9,-0.09,3.2
CN(C)c1ccc(N=Nc2ccccc2C(=O)OCC(=O)Nc2ccccc2C(F)(F)F)cc1,-24.4,20.5*,28.8*,-0.55,4.6
COc1ccc(OC(=O)CCc2c[nH]c3ccccc23)cc1,·,0.4,·,·,·
C=CCn1c(SCC(=O)Nc2sccc2C(N)=O)nc2ccc(Cl)cc2c1=O,-54.7,0.7,-10.3,-0.1,·
CCCCNS(=O)(=O)c1ccc(NS(=O)(=O)c2c(C)cc(C)cc2C)cc1,-50.1,11.8*,-4.8,0.24,1.1
O=C(/C=C/c1ccc2c(c1)OCO2)NCCSCc1c(Cl)cccc1Cl,-17.1,15.1*,-8.8,-1.5,2.5
O=C(CCCOc1ccc(Cl)cc1Cl)N/N=C/c1ccccc1,-40.4,12.3*,-2.6,-0.99,1.9
Cc1ccc(C)c(OCCCCn2cnc3ccccc3c2=O)c1,-1.8,-1.1,-21.0,-1.56,·
Cc1ccc(Cl)cc1N1CCN(S(=O)(=O)c2ccc3[nH]c(=O)c(=O)[nH]c3c2)CC1,·,12.2*,·,·,2.3
CCOc1ccccc1NC(=O)c1cc(C(=O)Nc2ccccc2OCC)cc(N2C(=O)CCC2=O)c1,·,5.5,·,·,·
COc1ccc(/C=N/OCC(=O)NC(c2ccccc2)c2ccccc2)c(OC)c1,-18.1,12.0*,3.5,-0.81,3.2
Cn1ncnc1SCc1cn2cccnc2n1,·,1.4,·,·,·
CC1=CC(C)(C)n2c(O)c(N=NC(N)=S)c3cccc1c32,-34.1,12.5*,11.1,0.16,4.7
CCOC(=O)Cc1csc(NC(=O)c2c(O)c3ccccc3n(CC(C)C)c2=O)n1,-105.1,13.2*,69.2*,-2.44,3.1
O=C(/C=C/c1cccc([N+](=O)[O-])c1)NCCSCc1cccc(Cl)c1,-31.2,11.5*,-1.6,-2.09,2.0
CC(C)C[C@H](NC(=O)c1nc[nH]c1C(=O)NCc1ccccc1)C(=O)OCc1ccccc1,·,14.4*,·,·,7.6
CC1CCc2nc(NC(=O)Nc3ccc4c(c3)OCO4)sc2C1 (stereo not drawn),-26.9,22.8*,-3.4,-1.11,1.9
O=C(CSc1nc2cc(Cl)ccc2s1)N1CCCc2ccccc21,-41.9,11.5*,-14.6,-1.51,2.1
O=C(Nc1ccccc1-c1nnc(SCc2ccccc2)o1)c1ccccc1,-22.4,19.1*,6.6,-0.54,4.4
CCCC(c1nnnn1Cc1ccco1)N1CCN(c2cc(Cl)ccc2C)CC1 (stereo not drawn),-65.3,21.4*,-0.4,-0.96,1.7
CCCOc1ccc(/C=N/Nc2ccccc2[N+](=O)[O-])c(OCCC)c1,-20.2,16.0*,-0.4,0.38,5.5
N#Cc1nc(-c2ccc(OCc3ccccc3)cc2)oc1NCc1ccco1,-51.4,16.5*,3.9,-0.4,3.7
SMILES,Yeast growth inh,RAM inhibit,Yeast lifespan up,sdo1 growth,RAM efflux-def
CCOc1ccc(CCNC(=O)COC(=O)c2cc(OC)cc(OC)c2)cc1OCC,·,3.2,·,·,·
O=C(COC(=O)c1c(Cl)ccc(Cl)c1Cl)NC1CCS(=O)(=O)C1 (stereo not drawn),·,2.6,·,·,·
O=C(CN(Cc1cccs1)C(=O)CSc1nnc(COc2ccccc2)o1)NC1CCCC1,-68.5,16.7*,9.7,-0.15,1.5
CCOC(=O)c1c(NC(=O)CN2CCCc3ccccc32)sc(C)c1CC,-26.6,15.2*,-0.1,0.03,4.5
O=C(CCC(=O)N(CC(=O)NC1CCCCC1)Cc1cccs1)Nc1ccccn1,·,0.2,·,·,·
O=C(CC12CC3CC(CC(C3)C1)C2)NC(=S)NCc1ccco1,·,14.8*,·,·,2.9
CO/N=C\C(=N\Nc1ccc(OC)cc1)C(=O)c1ccccc1,-52.5,5.0,-12.3,-0.98,·
CCN1CCC(NC(=O)Nc2cc(Cl)ccc2OC)CC1,·,1.3,·,·,·
Cc1cccc(N2CCN(C(=O)C3CCN(S(=O)(=O)N4CCOCC4)CC3)CC2C)c1 (stereo not drawn),·,-0.8,·,·,·
O=C(c1ccc(Cl)nc1)N1CCc2ccccc2C1,-45.3,0.7,-13.9,1.16,·
Cc1cc(C(=O)COc2ccccc2C(N)=O)c(C)n1C1CC1,·,1.9,·,·,·
O=C(NCc1ccc(F)cc1)c1ccc(S(=O)(=O)Nc2cccc(C(F)(F)F)c2)cc1,-21.6,12.6*,3.7,0.72,1.8
CC(C)CNS(=O)(=O)c1ccc(CCC(=O)Nc2cc(Cl)ccc2Oc2ccccc2)cc1,-40.4,12.5*,-5.3,-0.26,2.7
Cc1ccc(NC(=O)C(=O)NCCN2CCN(S(=O)(=O)c3ccccc3)CC2)cc1C,·,-0.8,·,·,·
CCCn1c(=O)c(C(=O)NCc2ccc(OC)c(OC)c2)c(O)c2ccccc21,-11.3,17.1*,-2.1,-1.61,2.0
CCOC(=O)c1c(NC(=O)CN2CCCc3ccccc32)sc(C)c1C,-30.4,13.6*,-2.3,0.49,3.0
O=C(OCC(=O)c1cccs1)c1ccccc1,-27.4,1.7,-6.9,0.1,·
C=C(C)Cn1c(C)cc(C)c(S(=O)(=O)c2ccc(C)cc2)c1=O,·,0.6,·,·,·
COCCCNC(=S)N1CCCN(c2nc3c(C)c(C)ccc3cc2C#N)CC1,·,16.2*,·,·,2.2
CC(Oc1ccc(-c2ccccc2)c(F)c1)c1ccn(S(=O)(=O)c2ccc(Br)cc2)n1 (stereo not drawn),-69.3,11.8*,-26.3,1.37,2.6
CCOc1cc(CNC2CCCC2)c(Cl)cc1OCC(=O)Nc1ccccc1,·,3.5,·,·,·
CC(C)Oc1ccccc1OCCCCn1cnc2ccccc2c1=O,·,13.8*,·,·,2.2
COc1ccc(/C=N/OCC(=O)NCC(C)C)c(OC)c1,·,0.5,·,·,·
COCCNc1nc(-c2ccc(OC)cc2)c(-c2ccc(OC)cc2)s1,·,0.0,·,·,·
O=C(CSc1cccc2cccnc12)OCC(=O)c1ccccc1,-29.5,2.0,-11.5,-0.08,·
SMILES,Yeast growth inh,RAM inhibit,Yeast lifespan up,sdo1 growth,RAM efflux-def
O=C(O)C(Cc1ccccc1)N1C(=O)/C(=C/c2cccs2)SC1=S (stereo not drawn),·,15.5*,·,·,1.7
CCCC1S/C(=N/N=C/c2ccc(C)cc2)N(Cc2ccc(OC)cc2)C1=O (stereo not drawn),-50.7,12.2*,9.2,0.43,4.9
Cc1ccc(S(=O)(=O)N2CCC(=O)N(C(COCc3cccc(C)c3)Cc3ccccc3)CC2)cc1 (stereo not drawn),-12.9,13.7*,19.7,-0.55,2.5
C/C(=N\Nc1nc2c(s1)CCCC2)c1ccc(Cl)cc1,25.2,12.6*,-24.6,-1.85,1.4
Cc1ccc(C(=O)c2ccc(C)cc2)cc1,·,-0.1,·,·,·
Cc1ccc(S(=O)(=O)N2CCC(=O)N(C(COCc3ccc(C(F)(F)F)cc3)C(C)C)CC2)cc1 (stereo not drawn),-41.8,11.9*,11.9,-0.96,1.5
N#Cc1c(-c2ccccc2Cl)cc(-c2ccccc2)nc1Br,0.2,4.3,-3.6,-0.72,·
O=C(O)CCCCCn1c(SCC(=O)Nc2ccc(F)cc2)nc2ccsc2c1=O,·,6.5,·,·,·
CCCCCC1(C(=O)OCC)CC(CSC(=N)N)OC1=O (stereo not drawn),·,-0.5,·,·,·
